KLF5 inh: KLF5 expression inhibitors, primary screen, DLD-1 cells, luminescence; DLD-1 KLF5 promoter-luciferase reporter; inhibition, % at 5 µM; 290,000 tested, 0.23% active; AID 1700, 2009;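 active = inhibition above a per-plate limit of that plate's mean compound inhibition plus 3 SD, cut at about 60% in these data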;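 note: 0% = DMSO wells and 100% = LY294002 at 200 µM; higher means less KLF5 promoter-driven luciferase light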
HIF activator: HIF pathway transcriptional activators, primary screen, cell-based, U2OS HRE-luciferase, luminescence | U2OS HRE-luciferase reporter; normalized: DMSO 0%, desferrioxamine 100% | activation, % at 7.5 µM (by protocol) | 300,000 tested, 0.32% active | AID 1910, 2009;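 active = mean activation of at least 10% of the iron chelator positive control signal, with at least half of replicates also reaching 10%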
Beta cell apopt: inhibitors of cytokine-induced beta cell apoptosis, primary screen, luminescence; 300,000 tested, 0.8% active; protection from apoptosis, % (test concentration not listed); INS-1E cytokine-induced death, ATP luminescence, 48 h; percent of positive-control rescue, neutral wells zero;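 active = Every replicate reaches about 75%, or at least half do and their mean reaches it too, limit read from the data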;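 note: 0% = cytokine-treated negative control wells and 100% = positive control rescue; higher means more ATP so stronger rescue from cytokine killing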
T cruzi inh: inhibitors of intracellular T. cruzi growth, primary screen, luminescence, NIH3T3 host cells | AID 1885, 2009 | T. cruzi beta-gal in NIH3T3, 90 h | inhibition, % (test concentration not listed) | 300,000 tested, 1.4% active;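 active = mean inhibition across valid replicates above about 55%, limit read from the data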;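 note: signal also drops with host cell toxicity which is not excluded here; 0% = plate median of DMSO wells and 100% = zero luminescence signal; higher percent means less beta-gal luminescence so fewer parasites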
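Material: NIH/3T3 host cells with β-galactosidase reporter T. cruzi; Input: 5,000 host fibroblasts per well; Medium: DMEM, 2% fetal bovine serum; Compound: 50 nL DMSO compound solution per well; Schedule: 3 h host attachment, then at least 90 h co-culture; Detection: luminescent β-galactosidase signal after 60 min lysis.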
Bfl-1 A1 inh: caspase 3/7 activation in MEF A1-2A-BIM cells, primary screen, A1 inhibitor project, cell-based, luminescence, HTS; 330,000 tested, 0.066% active; Caspase-Glo 3/7 luminescence, 3 h; percent of clofoctol response, vehicle zero; caspase activation, % (no concentration beside the values);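 active = over half of replicate activation scores above 10%, or exactly half above 10 with the replicate mean above 10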
* marks the source's active call; other numbers are inactive results; ? = inconclusive; . = no result given. Sampled rows, rich in hits. Any-hit rate of the full collection: about 2.3%.

SMILES	KLF5 inh	HIF activator	Beta cell apopt	T cruzi inh	Bfl-1 A1 inh
Cc1ccc(S(=O)(=O)/N=C2\C=C(Nc3ccc(O)cc3)C(=O)c3ccccc32)cc1	.	.	120*	.	3
COc1ccc(C(CNC(=O)c2c(C)nn(Cc3ccc(C)cc3)c2Cl)N2CCOCC2)cc1 (centres undefined)	.	.	-2	.	0
Cc1noc(C)c1CSc1nc2sc(C)c(C)c2c(=O)n1-c1ccccc1	-33	0	8	60*	0
CCC(=O)c1ccc(OCC(=O)Nc2nc(-c3cccnc3)cs2)cc1	.	0	3	-3	0
Nc1ccc(N2CCCCC2)cc1N1CCCCC1	-15	1	113*	62*	0
CN(C)CCCN(C(=O)c1ccc(S(=O)(=O)N(C)Cc2ccccc2)cc1)c1nc2c(F)cccc2s1	-16	-1	-3	36	-1
Cc1ccc(S(=O)(=O)Nc2ccccc2C(=O)Nc2nc(-c3ccc(F)cc3)cs2)cc1	-3	0	99*	-6	0
O=C(Nc1ccc(Br)cc1)c1cc([N+](=O)[O-])cc([N+](=O)[O-])c1	-15	-2	35	71*	0
Cc1ccc(Nc2c(-c3ccccn3)nc3cc(C)ccn23)cc1	7	91*	103*	76*	0
COc1ccc(CCN(Cc2cccs2)S(=O)(=O)c2ccc(S(=O)(=O)N(C)C3CCCCC3)cc2)cc1OC	-8	-1	.	61*	0
Cc1cc(O)c(C(C)C)cc1C1(c2cc(C(C)C)c(O)cc2C)OC(=O)c2ccccc21	0	-5	46	77*	-1
CCOc1ccc(CN2CCN(Cc3[nH]c4ccc(OC)cc4c3C)CC2CCO)cc1 (centres undefined)	3	0	.	72*	0
O=C(Nc1nc2cc3c(cc2s1)OCO3)C1CCCCC1	-161	2	6	1	0
CC(=O)Nc1ccc(S(=O)(=O)N2CCCCC2c2cccnc2)cc1 (centres undefined)	1	0	-8	-13	0
Cc1ccc(-n2c(Cl)c(Cl)nc(Cl)c2=O)cc1	21	.	98*	.	0
CC(=O)Nc1ccc(NC(=O)c2cc([N+](=O)[O-])cc([N+](=O)[O-])c2)cc1	-41	-1	0	55*	0
COc1cc(C(=O)O)c2c(c1C)OC(=O)c1c(C)cc(O)c(C=O)c1O2	.	0	-2	-5	-2
CCCCCC(=O)Nc1cc(S(=O)(=O)N2CCOCC2)ccc1N1CCCCC1	.	-1	-2	15	0
COc1ccc(CN(C)C(=O)c2cc(S(=O)(=O)N3CCOCC3)ccc2N2CCCC2)cc1	.	0	1	14	0
CCc1cc(=O)oc2c(C)c(OCC(=O)N3CCC(C(=O)O)CC3)ccc12	-26	0	.	-11	0
COc1cc([N+](=O)[O-])ccc1NC(=O)Nn1cnnc1	-20	0	-3	3	0
c1ccc(C2c3[nH]c4ccccc4c3CCN2Cc2cccn2-c2ccccn2)nc1 (centres undefined)	-13	3	17	39	0
CN1c2ccc([N+](=O)[O-])cc2N(C)C1(C)c1ccccc1 (centres undefined)	-9	-12	10	57*	0
COCCCn1c(SCc2ccccc2)nc2cc(OC)c(OC)cc2c1=N	-8	0	3	56*	1
Cc1ccc(N(CC(=O)NC2CCCC2)C(=O)c2nsc(Cl)c2Cl)cc1	4	-1	1	9	0
O=C(N/N=C/C(Br)=C\c1ccccc1)c1n[nH]c2c1CCC2	44	12*	56	-4	-2
CCOC(=O)[C@H]1[C@H]2COc3ccc(C)cc3[C@@H]2N2C(=O)c3cc(C)ccc3NC(=O)[C@@]12C	.	.	-2	.	0
CC(C)(C)c1cc(CCC(=O)NNC(=S)NC(=O)c2ccccc2)cc(C(C)(C)C)c1O	-16	0	?	59*	1
CCOC(=O)c1cc(-c2ccccc2)sc1NC(=O)CN1C(=O)NC(CC)(c2ccc(F)cc2)C1=O (centres undefined)	7	-2	6	60*	0
CCN(CC)CCN(C(=O)C1=COCCO1)c1nc2cc3c(cc2s1)OCO3	2	2	-2	43	1
